Measurements reported in ChEMBL document CHEMBL3797160, “Discovery of novel diaryl urea derivatives bearing a triazole moiety as potential antitumor agents” (Eur J Med Chem, 2016).

Tested on: HT-29
Assay: Antiproliferative activity against human HT-29 cells after 72 hrs by MTT assay
Assay type: functional, cell-based
Settings: HT-29, 72 h
Procedure, shortened: (§1)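 MTT assay. Cells grown in MEM with 10% FBS. About 4 × 10³ cells per well were plated and left 24 h at 37 °C in 5% CO₂. Compounds were then added for a further 72 h. MTT was added to a final 5 µg/mL for 4 h at 37 °C. Formazan was dissolved in DMSO and read at 492 nm against a 630 nm reference. Each line was tested three times, and IC50 is the average of at least three determinations.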
`Cn1cnnc1-c1cc(Oc2ccc(NC(=O)Nc3cccc(C(F)(F)F)c3)cc2F)ccn1` showed an IC50 of 3.02 µM. `CN(C)CCn1cnnc1-c1cc(Oc2ccc(NC(=O)Nc3ccc(F)c(Cl)c3)cc2F)ccn1` showed an IC50 of 0.72 µM. In the case of `CN(C)CCn1cnnc1-c1cc(Oc2ccc(NC(=O)Nc3cccc(C(F)(F)F)c3)cc2F)ccn1`, the IC50 is reported as 1.47 µM. Molecule `Cn1ncnc1-c1cc(Oc2ccc(NC(=O)Nc3ccc(Cl)c(C(F)(F)F)c3)cc2F)ccn1` has an IC50 of 12.4 µM. For `CCN(CC)CCn1cnnc1-c1cc(Oc2ccc(NC(=O)Nc3ccccc3C(F)(F)F)cc2F)ccn1`, the IC50 was 3.41 µM. Molecule `CNC(=O)c1cc(Oc2ccc(NC(=O)Nc3ccc(Cl)c(C(F)(F)F)c3)cc2)ccn1` [SORAFENIB] has an IC50 of 3.37 µM. Molecule `O=C(Nc1ccc(Oc2ccnc(-c3nncn3CCCN3CCOCC3)c2)c(F)c1)Nc1ccc(Cl)cc1Cl` has an IC50 of 3.56 µM.

Tested on: not listed separately
Assay: Antiproliferative activity against human H460 cells after 72 hrs by MTT assay
Assay type: functional, cell-based
Settings: NCI-H460, 72 h
Procedure, shortened: as §1
`Cn1cnnc1-c1cc(Oc2ccc(NC(=O)Nc3cccc(C(F)(F)F)c3)cc2F)ccn1` showed an IC50 of 1.27 µM. `CN(C)CCn1cnnc1-c1cc(Oc2ccc(NC(=O)Nc3ccc(F)c(Cl)c3)cc2F)ccn1` showed an IC50 of 1.58 µM. With `CN(C)CCn1cnnc1-c1cc(Oc2ccc(NC(=O)Nc3cccc(C(F)(F)F)c3)cc2F)ccn1` the IC50 was 2.15 µM. In the case of `Cn1ncnc1-c1cc(Oc2ccc(NC(=O)Nc3ccc(Cl)c(C(F)(F)F)c3)cc2F)ccn1`, the IC50 is reported as over 50 µM. `CCN(CC)CCn1cnnc1-c1cc(Oc2ccc(NC(=O)Nc3ccccc3C(F)(F)F)cc2F)ccn1` gave an IC50 of over 50 µM. In the case of `CNC(=O)c1cc(Oc2ccc(NC(=O)Nc3ccc(Cl)c(C(F)(F)F)c3)cc2)ccn1` [SORAFENIB], the IC50 is reported as 2.25 µM.

Tested on: MDA-MB-231
Assay: Antiproliferative activity against human MDA-MB-231 cells after 72 hrs by MTT assay
Assay type: functional, cell-based
Settings: MDA-MB-231, 72 h
Procedure, shortened: as §1
In the case of `Cn1cnnc1-c1cc(Oc2ccc(NC(=O)Nc3cccc(C(F)(F)F)c3)cc2F)ccn1`, the IC50 is reported as 6.47 µM. `CN(C)CCn1cnnc1-c1cc(Oc2ccc(NC(=O)Nc3ccc(F)c(Cl)c3)cc2F)ccn1` gave an IC50 of 8.32 µM. Work on `CN(C)CCn1cnnc1-c1cc(Oc2ccc(NC(=O)Nc3cccc(C(F)(F)F)c3)cc2F)ccn1` yielded an IC50 of 16.4 µM. For `Cn1ncnc1-c1cc(Oc2ccc(NC(=O)Nc3ccc(Cl)c(C(F)(F)F)c3)cc2F)ccn1`, the IC50 was over 50 µM. With `CCN(CC)CCn1cnnc1-c1cc(Oc2ccc(NC(=O)Nc3ccccc3C(F)(F)F)cc2F)ccn1` the IC50 was 11.6 µM. `CNC(=O)c1cc(Oc2ccc(NC(=O)Nc3ccc(Cl)c(C(F)(F)F)c3)cc2)ccn1` [SORAFENIB] gave an IC50 of 3.08 µM. Work on `O=C(Nc1ccc(Oc2ccnc(-c3nncn3CCCN3CCOCC3)c2)c(F)c1)Nc1ccc(Cl)cc1Cl` yielded an IC50 of over 50 µM.

Tested on: not listed separately
Assay: Cytotoxicity against human WI38 cells after 72 hrs by MTT assay
Assay type: cell-based
Settings: WI-38, 72 h
Procedure, shortened: as §1
Work on `Cn1cnnc1-c1cc(Oc2ccc(NC(=O)Nc3cccc(C(F)(F)F)c3)cc2F)ccn1` yielded an IC50 of 12.6 µM. Molecule `CN(C)CCn1cnnc1-c1cc(Oc2ccc(NC(=O)Nc3ccc(F)c(Cl)c3)cc2F)ccn1` has an IC50 of 7.58 µM. `CN(C)CCn1cnnc1-c1cc(Oc2ccc(NC(=O)Nc3cccc(C(F)(F)F)c3)cc2F)ccn1` gave an IC50 of 11.2 µM. In the case of `Cn1ncnc1-c1cc(Oc2ccc(NC(=O)Nc3ccc(Cl)c(C(F)(F)F)c3)cc2F)ccn1`, the IC50 is reported as over 50 µM. With `CCN(CC)CCn1cnnc1-c1cc(Oc2ccc(NC(=O)Nc3ccccc3C(F)(F)F)cc2F)ccn1` the IC50 was 23.5 µM. `CNC(=O)c1cc(Oc2ccc(NC(=O)Nc3ccc(Cl)c(C(F)(F)F)c3)cc2)ccn1` [SORAFENIB] gave an IC50 of 8.42 µM.

Target: Mast/stem cell growth factor receptor Kit (Homo sapiens) (UniProt P10721)
Sequence (P10721 whole entry): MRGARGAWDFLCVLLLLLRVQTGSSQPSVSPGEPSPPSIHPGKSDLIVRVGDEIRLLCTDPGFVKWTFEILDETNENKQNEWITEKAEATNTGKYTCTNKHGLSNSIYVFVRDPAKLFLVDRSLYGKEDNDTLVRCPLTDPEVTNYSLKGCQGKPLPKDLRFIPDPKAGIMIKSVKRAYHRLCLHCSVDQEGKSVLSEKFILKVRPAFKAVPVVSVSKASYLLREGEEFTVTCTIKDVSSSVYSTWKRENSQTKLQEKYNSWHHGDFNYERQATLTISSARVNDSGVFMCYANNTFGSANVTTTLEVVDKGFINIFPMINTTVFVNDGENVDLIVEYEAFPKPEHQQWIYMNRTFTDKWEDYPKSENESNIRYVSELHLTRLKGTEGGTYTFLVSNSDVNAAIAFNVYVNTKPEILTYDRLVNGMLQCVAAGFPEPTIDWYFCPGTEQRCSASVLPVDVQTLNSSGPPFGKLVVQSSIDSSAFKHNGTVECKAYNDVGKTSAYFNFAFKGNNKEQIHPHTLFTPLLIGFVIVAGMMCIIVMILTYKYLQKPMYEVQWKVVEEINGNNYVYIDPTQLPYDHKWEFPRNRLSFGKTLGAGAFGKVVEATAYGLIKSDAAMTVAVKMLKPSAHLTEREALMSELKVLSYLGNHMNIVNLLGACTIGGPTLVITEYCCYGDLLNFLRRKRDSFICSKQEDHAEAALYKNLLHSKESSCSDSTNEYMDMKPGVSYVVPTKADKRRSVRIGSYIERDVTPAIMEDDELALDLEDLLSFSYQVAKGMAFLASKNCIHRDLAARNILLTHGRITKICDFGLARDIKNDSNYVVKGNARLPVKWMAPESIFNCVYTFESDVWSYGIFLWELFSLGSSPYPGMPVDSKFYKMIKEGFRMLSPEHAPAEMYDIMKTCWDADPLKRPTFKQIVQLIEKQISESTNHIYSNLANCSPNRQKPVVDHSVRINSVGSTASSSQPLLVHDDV
Assay: Inhibition of c-KIT (unknown origin) at 10 uM after 1 hr by mobility shift assay
Settings: not given
Procedure, shortened: (§2)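 Mobility shift kinase assay. Compounds were diluted in DMSO and then in kinase buffer, and tested in duplicate wells with enzyme and peptide substrate. Incubation was 1 h at 28 °C before stop buffer was added.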
Work on `CN(C)CCn1cnnc1-c1cc(Oc2ccc(NC(=O)Nc3ccc(F)c(Cl)c3)cc2F)ccn1` yielded an inhibition of 74%. In the case of `CN(C)CCn1cnnc1-c1cc(Oc2ccc(NC(=O)Nc3cccc(C(F)(F)F)c3)cc2F)ccn1`, the inhibition is reported as 60.5%. `CNC(=O)c1cc(Oc2ccc(NC(=O)Nc3ccc(Cl)c(C(F)(F)F)c3)cc2)ccn1` [SORAFENIB] showed an inhibition of 95.6%. `O=C(Nc1ccc(Oc2ccnc(-c3nncn3CCCN3CCOCC3)c2)c(F)c1)Nc1ccc(Cl)cc1Cl` gave an inhibition of 43.5%.

Target: Proto-oncogene tyrosine-protein kinase receptor Ret (Homo sapiens) (UniProt P07949)
Sequence (P07949 whole entry): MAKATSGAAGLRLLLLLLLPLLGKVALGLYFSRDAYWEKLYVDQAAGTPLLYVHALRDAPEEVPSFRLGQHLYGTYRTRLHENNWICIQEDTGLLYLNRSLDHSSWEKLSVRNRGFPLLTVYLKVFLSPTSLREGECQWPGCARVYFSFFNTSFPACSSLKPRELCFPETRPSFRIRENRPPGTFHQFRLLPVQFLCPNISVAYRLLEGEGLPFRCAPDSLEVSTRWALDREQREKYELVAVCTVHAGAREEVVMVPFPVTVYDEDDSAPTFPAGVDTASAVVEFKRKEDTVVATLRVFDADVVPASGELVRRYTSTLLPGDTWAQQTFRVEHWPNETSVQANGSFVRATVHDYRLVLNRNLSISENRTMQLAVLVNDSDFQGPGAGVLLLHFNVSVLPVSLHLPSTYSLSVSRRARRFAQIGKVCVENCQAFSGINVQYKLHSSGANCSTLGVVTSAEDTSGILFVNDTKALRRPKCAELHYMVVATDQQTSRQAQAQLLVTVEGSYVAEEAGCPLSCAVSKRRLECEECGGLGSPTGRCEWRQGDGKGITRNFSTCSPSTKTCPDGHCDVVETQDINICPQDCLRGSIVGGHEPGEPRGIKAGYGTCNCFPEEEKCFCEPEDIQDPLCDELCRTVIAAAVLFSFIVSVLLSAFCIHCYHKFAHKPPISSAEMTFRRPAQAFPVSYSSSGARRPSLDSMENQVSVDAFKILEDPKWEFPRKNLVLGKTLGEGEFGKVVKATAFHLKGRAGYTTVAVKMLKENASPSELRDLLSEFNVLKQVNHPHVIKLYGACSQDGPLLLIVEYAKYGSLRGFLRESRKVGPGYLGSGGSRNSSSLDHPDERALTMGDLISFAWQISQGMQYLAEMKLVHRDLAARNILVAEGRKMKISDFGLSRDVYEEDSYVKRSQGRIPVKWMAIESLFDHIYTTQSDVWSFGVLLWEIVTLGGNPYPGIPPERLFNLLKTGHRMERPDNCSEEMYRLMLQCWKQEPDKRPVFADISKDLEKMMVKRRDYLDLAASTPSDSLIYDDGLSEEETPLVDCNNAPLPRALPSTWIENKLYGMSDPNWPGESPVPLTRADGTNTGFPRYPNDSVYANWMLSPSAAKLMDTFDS
Assay: Inhibition of RET (unknown origin) at 10 uM after 1 hr by mobility shift assay
Settings: not given
Procedure, shortened: as §2
`CN(C)CCn1cnnc1-c1cc(Oc2ccc(NC(=O)Nc3ccc(F)c(Cl)c3)cc2F)ccn1` showed an inhibition of 63.3%. With `CN(C)CCn1cnnc1-c1cc(Oc2ccc(NC(=O)Nc3cccc(C(F)(F)F)c3)cc2F)ccn1` the inhibition was 77.7%. Molecule `CNC(=O)c1cc(Oc2ccc(NC(=O)Nc3ccc(Cl)c(C(F)(F)F)c3)cc2)ccn1` [SORAFENIB] has an inhibition of 97%. Molecule `O=C(Nc1ccc(Oc2ccnc(-c3nncn3CCCN3CCOCC3)c2)c(F)c1)Nc1ccc(Cl)cc1Cl` has an inhibition of 45.6%.

Target: Receptor-type tyrosine-protein kinase FLT3 (Homo sapiens) (UniProt P36888)
Sequence (P36888 whole entry): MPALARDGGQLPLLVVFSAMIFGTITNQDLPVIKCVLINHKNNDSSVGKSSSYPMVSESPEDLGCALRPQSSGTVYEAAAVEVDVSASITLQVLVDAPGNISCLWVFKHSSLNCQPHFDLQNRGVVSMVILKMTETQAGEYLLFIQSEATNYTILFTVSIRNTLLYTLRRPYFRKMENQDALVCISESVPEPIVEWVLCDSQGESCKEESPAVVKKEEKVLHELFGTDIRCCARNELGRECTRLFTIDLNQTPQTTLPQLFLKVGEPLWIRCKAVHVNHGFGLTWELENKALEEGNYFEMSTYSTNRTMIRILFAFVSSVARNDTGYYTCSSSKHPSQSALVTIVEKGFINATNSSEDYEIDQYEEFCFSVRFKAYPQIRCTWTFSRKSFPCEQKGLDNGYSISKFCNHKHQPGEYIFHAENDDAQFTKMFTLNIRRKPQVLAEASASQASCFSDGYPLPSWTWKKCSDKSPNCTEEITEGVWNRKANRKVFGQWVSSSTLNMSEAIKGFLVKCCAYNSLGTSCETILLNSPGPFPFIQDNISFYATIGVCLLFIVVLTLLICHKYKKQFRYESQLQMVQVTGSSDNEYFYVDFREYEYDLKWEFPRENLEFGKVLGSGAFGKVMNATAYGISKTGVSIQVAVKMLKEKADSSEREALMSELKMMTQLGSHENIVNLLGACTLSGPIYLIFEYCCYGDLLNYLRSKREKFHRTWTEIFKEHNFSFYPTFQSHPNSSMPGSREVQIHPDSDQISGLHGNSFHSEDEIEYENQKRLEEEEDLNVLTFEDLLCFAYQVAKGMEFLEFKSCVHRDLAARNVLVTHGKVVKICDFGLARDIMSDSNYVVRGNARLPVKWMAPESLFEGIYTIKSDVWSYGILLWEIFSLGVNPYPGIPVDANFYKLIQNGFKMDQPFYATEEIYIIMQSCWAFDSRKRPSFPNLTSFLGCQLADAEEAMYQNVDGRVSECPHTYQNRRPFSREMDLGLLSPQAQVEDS
Assay: Inhibition of FLT3 (unknown origin) at 10 uM after 1 hr by mobility shift assay
Settings: not given
Procedure, shortened: as §2
`CN(C)CCn1cnnc1-c1cc(Oc2ccc(NC(=O)Nc3ccc(F)c(Cl)c3)cc2F)ccn1` showed an inhibition of 52.2%. `CN(C)CCn1cnnc1-c1cc(Oc2ccc(NC(=O)Nc3cccc(C(F)(F)F)c3)cc2F)ccn1` showed an inhibition of 42.2%. For `CNC(=O)c1cc(Oc2ccc(NC(=O)Nc3ccc(Cl)c(C(F)(F)F)c3)cc2)ccn1` [SORAFENIB], the inhibition was 98.5%. `O=C(Nc1ccc(Oc2ccnc(-c3nncn3CCCN3CCOCC3)c2)c(F)c1)Nc1ccc(Cl)cc1Cl` gave an inhibition of 22%.

Target: Vascular endothelial growth factor receptor 2 (Homo sapiens) (UniProt P35968);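 note: kinase activity read out by mobility shift assay after 1 h of incubation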
Sequence (P35968 whole entry): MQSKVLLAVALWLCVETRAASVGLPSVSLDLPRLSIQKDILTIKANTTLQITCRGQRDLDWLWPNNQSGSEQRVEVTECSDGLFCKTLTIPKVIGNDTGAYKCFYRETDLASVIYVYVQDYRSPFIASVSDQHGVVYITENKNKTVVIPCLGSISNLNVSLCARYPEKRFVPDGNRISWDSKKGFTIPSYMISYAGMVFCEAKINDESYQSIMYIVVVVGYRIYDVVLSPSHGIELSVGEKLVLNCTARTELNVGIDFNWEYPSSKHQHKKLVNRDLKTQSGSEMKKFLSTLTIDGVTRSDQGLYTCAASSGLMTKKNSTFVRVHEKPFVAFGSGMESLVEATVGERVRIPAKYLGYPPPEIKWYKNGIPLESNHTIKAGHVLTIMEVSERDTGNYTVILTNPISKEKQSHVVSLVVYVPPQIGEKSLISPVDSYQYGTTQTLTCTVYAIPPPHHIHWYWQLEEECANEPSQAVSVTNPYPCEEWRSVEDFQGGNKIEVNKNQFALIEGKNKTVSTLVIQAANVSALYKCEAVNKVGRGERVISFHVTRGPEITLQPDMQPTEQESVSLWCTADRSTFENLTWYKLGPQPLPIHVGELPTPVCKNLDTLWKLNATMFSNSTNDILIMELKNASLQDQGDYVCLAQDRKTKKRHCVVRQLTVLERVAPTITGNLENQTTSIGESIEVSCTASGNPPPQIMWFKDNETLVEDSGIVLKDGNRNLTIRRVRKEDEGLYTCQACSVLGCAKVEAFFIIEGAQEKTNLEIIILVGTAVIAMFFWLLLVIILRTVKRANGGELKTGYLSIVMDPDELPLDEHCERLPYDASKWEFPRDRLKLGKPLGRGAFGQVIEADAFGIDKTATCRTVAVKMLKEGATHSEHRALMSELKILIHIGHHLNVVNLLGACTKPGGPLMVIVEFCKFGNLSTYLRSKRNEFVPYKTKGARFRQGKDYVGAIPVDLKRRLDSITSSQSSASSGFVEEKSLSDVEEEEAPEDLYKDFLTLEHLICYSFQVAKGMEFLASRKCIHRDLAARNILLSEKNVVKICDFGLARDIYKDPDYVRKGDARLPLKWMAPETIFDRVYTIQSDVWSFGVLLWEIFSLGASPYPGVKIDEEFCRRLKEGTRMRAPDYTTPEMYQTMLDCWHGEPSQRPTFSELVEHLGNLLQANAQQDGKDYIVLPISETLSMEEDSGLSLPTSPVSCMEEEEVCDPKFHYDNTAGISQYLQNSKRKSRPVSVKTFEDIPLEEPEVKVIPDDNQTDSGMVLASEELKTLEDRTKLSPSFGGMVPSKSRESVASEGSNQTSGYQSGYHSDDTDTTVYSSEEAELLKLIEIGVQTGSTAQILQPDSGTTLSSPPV
Settings: at 10 µM
Work on `CN(C)CCn1cnnc1-c1cc(Oc2ccc(NC(=O)Nc3ccc(F)c(Cl)c3)cc2F)ccn1` yielded an inhibition of 26.9%. With `CN(C)CCn1cnnc1-c1cc(Oc2ccc(NC(=O)Nc3cccc(C(F)(F)F)c3)cc2F)ccn1` the inhibition was 2.7%.
